From ChEMBL document CHEMBL3393033, “6-(Azaindol-2-yl)pyridine-3-sulfonamides as potent and selective inhibitors targeting hepatitis C virus NS4B” (Bioorg Med Chem Lett, 2015)
Activity calls are given as the source filed them. The rule behind the calls is not given here.

Key:
[1] = Toxicity in human HuH7 cells infected with genotype 1b Hepatitis C virus bicistronic replicon Con1 assessed as reduction in GAPDH RNA after 3 days by RT-PCR analysis; assay type: cell-based, Huh-7
In short: (§1)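 Huh7 cells carrying a genotype 1b (Con1) bicistronic HCV replicon seeded at 5000 cells/well. Compound added at a final DMSO concentration of 0.5%, then incubated at 37°C for 3 days. Replicon RNA, and GAPDH RNA as the endogenous selectivity control, quantified by real-time RT-PCR. Values are the average of at least two independent determinations.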

Hepatitis C virus [2] = assay: Antiviral activity against genotype 1b Hepatitis C virus bicistronic replicon Con1 infected in human HuH7 cells after 3 days by RT-PCR analysis; assay type: functional, cell-based, Hepacivirus hominis; conditions: genotype 1b Con1, Huh-7, 72 h; in short: as §1
[3] = Ratio of drug level in liver to plasma Sprague-Dawley rat plasma at 10 mg/kg, po administered as single dose by LC-MS/MS analysis; assay type: ADME, organism-based; parameters: dose 10 mg/kg, route oral
In short: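 Male Sprague Dawley rats (n = 2) received 10 mg/kg orally as a suspension in 0.4% hydroxypropyl methylcellulose, after lyophilization from acetonitrile/water (1:1). Liver and plasma concentrations were measured at 6 h post-dose by LC-MS/MS and expressed as a liver/plasma ratio.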

[4] = Ratio of plasma concentration in po dosed dog at 8 hrs to EC50 for genotype 1b Hepatitis C virus bicistronic replicon Con1 infected in human Huh7 cells; assay type: ADME, organism-based, Huh-7; conditions: in vivo
In short: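 Dogs: male beagles (n = 2) dosed orally at 2 mg/kg as a suspension in 0.4% hydroxypropyl methylcellulose. Plasma concentration at 8 h post-dose was measured by LC-MS/MS and divided by the replicon 1b EC₅₀.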

[5] = AUC (0 to 24 hrs) in dog plasma at 2 mg/kg, po by LC-MS/MS analysis; assay type: ADME, organism-based, Canis lupus familiaris; parameters: time < 24 hr, dose 2 mg/kg, route oral
In short: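 Male beagle dogs (n = 2) were dosed orally at 2 mg/kg. Compound was lyophilized from acetonitrile/water (1:1) and given as a suspension in 0.4% hydroxypropyl methylcellulose. Plasma was collected at 30 min and at 1, 2, 4, 8 and 24 h for LC-MS/MS.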

Hepacivirus hominis [6] = assay: Inhibition of Hepatitis C virus NS5B polymerase up to 10000 nM
Hepatitis C virus [7] = assay: Antiviral activity against HCV genotype 1b Con1 replicon cells expressing NS4B F98C mutant grown under serial passage in presence of 1x to 30x EC90 level of compound assessed as reduction in replicon RNA levels relative to wild type HCV genotype 1b Con1; assay type: functional, Hepacivirus hominis
[8] = Ratio of plasma concentration in Sprague-Dawley rat at 10 mg/kg, po administered as single dose after 6 hrs to EC50 for genotype 1b Hepatitis C virus bicistronic replicon Con1 infected in human HuH7 cells; assay type: ADME, organism-based, Huh-7; parameters: dose 10 mg/kg, route oral; conditions: in vivo
In short: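 Male Sprague Dawley rats (n = 2) received a single 10 mg/kg oral dose in 0.4% hydroxypropyl methylcellulose suspension. Plasma concentration at 6 h post-dose was measured by LC-MS/MS and divided by the Con1 1b replicon EC₅₀ from the Huh7 RT-PCR assay.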

[9] = AUC (0 to 6 hrs) in Sprague-Dawley rat plasma at 10 mg/kg, po administered as single dose by LC-MS/MS analysis; assay type: ADME, organism-based; parameters: time < 6 hr, dose 10 mg/kg, route oral
In short: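 Male Sprague Dawley rats (n = 2) were dosed once orally at 10 mg/kg. Compound was lyophilized from acetonitrile/water (1:1) and given as a suspension in 0.4% hydroxypropyl methylcellulose. Plasma was sampled at 30 min and at 1, 2, 3, 4 and 6 h post-dose for LC-MS/MS. AUC is over 0–6 h.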

Hepatitis C virus [10] = assay: Antiviral activity against HCV genotype 1b Con1 replicon cells expressing NS4B V105M mutant grown under serial passage in presence of 1x to 30x EC90 level of compound assessed as reduction in replicon RNA levels relative to wild type HCV genotype 1b Con1; assay type: functional, Hepacivirus hominis
Hepacivirus hominis [11] = assay: Inhibition of Hepatitis C virus NS3 protease up to 10000 nM
[12] = AUC (0 to 24 hrs) in monkey at 3 mg/kg, po by LC-MS/MS analysis; conditions: cynomolgus monkey, plasma
[13] = Ratio of plasma concentration in po dosed monkey at 8 hrs to EC50 for genotype 1b Hepatitis C virus bicistronic replicon Con1 infected in human Huh7 cells; assay type: ADME, organism-based, Huh-7; conditions: in vivo
In short: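 Monkeys: male cynomolgus (n = 2) dosed orally at 3 mg/kg as a suspension in 0.4% hydroxypropyl methylcellulose. Plasma level at 8 h post-dose was measured by LC-MS/MS and expressed relative to the replicon 1b EC₅₀.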

Row | SMILES | EC50 (Hepatitis C virus [2]) [nM] | Kp [3] | Ratio [8] | AUC(0-t) at 6 h [9] [µM·h] | IC50 at 3 days [1] [nM] | other results
1 | CCCOc1cnc2c(c1)c(C#N)c(-c1ccc(S(=O)(=O)N[C@@H](C)C(F)(F)F)cn1)n2C1CCC1 | 2150 | – | – | – | > 10000 | –
2 | Cc1cnc2c(c1)c(C#N)c(-c1ncc(S(=O)(=O)N[C@@H](C)C(F)(F)F)cn1)n2C1CCC1 | 160 | – | – | – | > 10000 | –
3 | COc1cnc2c(c1)c(C#N)c(-c1ccc(S(=O)(=O)N[C@@H](C)C(F)(F)F)cn1)n2C1CCCC1 | 150 | – | – | – | > 10000 | –
4 | Cc1cnc2c(c1)c(C#N)c(-c1ccc(S(=O)(=O)N[C@@H](C)C(F)(F)F)cc1)n2C1CCC1 | 87 | – | – | – | > 10000 | –
5 | COc1cnc2c(c1)c(C#N)c(-c1ccc(S(=O)(=O)N[C@@H](C)C(F)(F)F)cn1)n2C1CCC1 | 27 | 14 | 30 | 7.61 | > 9000 | Ratio [4]: 6; AUC(0-t) at 24 h [5]: 4.18 µM·h; inhibition (Hepacivirus hominis [6]): inactive; fold change (FC) (Hepatitis C virus [7]): 25; fold change (FC) (Hepatitis C virus [10]): 17; inhibition (Hepacivirus hominis [11]): inactive; AUC(0-t) at 24 h [12]: 2.28 µM·h; Ratio [13]: 4
6 | COc1cnc2c(c1)c(C#N)c(-c1ccc(S(=O)(=O)N[C@@H](C)C(F)(F)F)cn1)n2CC1CC1 | 300 | – | – | – | 7900 | –
7 | Cc1cc2c(C#N)c(-c3ccc(S(=O)(=O)N[C@@H](C)C(F)(F)F)cn3)n(C3CCC3)c2cn1 | 1400 | – | – | – | > 10000 | –
8 | C[C@H](NS(=O)(=O)c1ccc(-c2c(C#N)c3cc(Cl)cnc3n2CC2CC2)nc1)C(F)(F)F | 39 | – | – | – | > 10000 | –
9 | C[C@H](NS(=O)(=O)c1ccc(-c2c(C#N)c3cc(C4CC4)cnc3n2C2CCC2)nc1)C(F)(F)F | 40 | 11 | 32 | 10.2 | > 10000 | –
10 | Cc1cnc2c(C#N)c(-c3ccc(S(=O)(=O)N[C@@H](C)C(F)(F)F)cn3)n(C3CCC3)c2c1 | 119 | – | – | – | > 10000 | –
11 | C[C@H](NS(=O)(=O)c1ccc(-c2c(C#N)c3ncc(Cl)cc3n2C2CCC2)nc1)C(F)(F)F | 94 | – | – | – | 2500 | –
12 | C[C@H](NS(=O)(=O)c1ccc(-c2c(C#N)c3cc(Cl)cnc3n2C2CCCC2)nc1)C(F)(F)F | 27 | 19 | 40 | 6.84 | > 10000 | Ratio [4]: 2; AUC(0-t) at 24 h [5]: 2.07 µM·h; AUC(0-t) at 24 h [12]: 0.29 µM·h; Ratio [13]: 0.3

Continued, in another order:

Row | EC50 (Hepatitis C virus [2]) [nM] | Kp [3] | Ratio [8] | AUC(0-t) at 6 h [9] [µM·h] | SMILES | IC50 at 3 days [1] [nM] | other results
13 | 217 | – | – | – | C[C@H](NS(=O)(=O)c1ccc(-c2c(C#N)c3cccnc3n2C2CCC2)nc1)C(F)(F)F | > 10000 | –
14 | 960 | – | – | – | COc1ccc2c(C#N)c(-c3ccc(S(=O)(=O)N[C@@H](C)C(F)(F)F)cn3)n(C3CCC3)c2n1 | 9700 | –
15 | 240 | – | – | – | COc1ncc2c(C#N)c(-c3ccc(S(=O)(=O)N[C@@H](C)C(F)(F)F)cn3)n(C3CCC3)c2n1 | > 10000 | –
16 | 970 | – | – | – | C[C@H](NS(=O)(=O)c1ccc(-c2c(C#N)c3cnc(OC(F)F)nc3n2C2CCC2)nc1)C(F)(F)F | > 10000 | –
17 | 13 | 9 | 55 | 6.92 | Cc1cnc2c(c1)c(C#N)c(-c1ccc(S(=O)(=O)N[C@@H](C)C(F)(F)F)cn1)n2C1CCC1 | > 10000 | Ratio [4]: 14; AUC(0-t) at 24 h [5]: 5.67 µM·h; AUC(0-t) at 24 h [12]: 0.641 µM·h; Ratio [13]: 1
18 | 230 | – | – | – | Cc1cc2c(cn1)c(C#N)c(-c1ccc(S(=O)(=O)N[C@@H](C)C(F)(F)F)cn1)n2C1CCC1 | > 10000 | –
19 | 17 | 23 | 22 | 2.39 | C[C@H](NS(=O)(=O)c1ccc(-c2c(C#N)c3cc(Cl)cnc3n2C2CCC2)nc1)C(F)(F)F | > 10000 | Ratio [4]: 12; AUC(0-t) at 24 h [5]: 4.08 µM·h; AUC(0-t) at 24 h [12]: 1.03 µM·h; Ratio [13]: 2
20 | 46 | 6 | 23 | 8.78 | C[C@H](NS(=O)(=O)c1ccc(-c2c(C#N)c3cc(F)cnc3n2C2CCC2)nc1)C(F)(F)F | > 10000 | –
21 | 15 | 13 | 27 | 2.63 | CCc1cnc2c(c1)c(C#N)c(-c1ccc(S(=O)(=O)N[C@@H](C)C(F)(F)F)cn1)n2C1CCC1 | > 5160 | –
22 | 700 | – | – | – | C[C@H](NS(=O)(=O)c1ccc(-c2c(C#N)c3ccc(Cl)nc3n2C2CCC2)nc1)C(F)(F)F | 6300 | –
23 | 530 | – | – | – | C[C@H](NS(=O)(=O)c1ccc(-c2c(C#N)c3cc(Cl)ncc3n2C2CCC2)nc1)C(F)(F)F | > 10000 | –
24 | 260 | – | – | – | C[C@H](NS(=O)(=O)c1ccc(-c2c(C#N)c3cnc(Cl)cc3n2C2CCC2)nc1)C(F)(F)F | 1310 | –
25 | 50 | 7 | 36 | 9.37 | C[C@H](NS(=O)(=O)c1ccc(-c2c(C#N)c3cc(OC(F)F)cnc3n2C2CCC2)nc1)C(F)(F)F | > 10000 | –
26 | 200 | – | – | – | CCOc1cnc2c(c1)c(C#N)c(-c1ccc(S(=O)(=O)N[C@@H](C)C(F)(F)F)cn1)n2C1CCC1 | > 10000 | –
27 | 87 | – | – | – | Cc1ccc2c(C#N)c(-c3ccc(S(=O)(=O)N[C@@H](C)C(F)(F)F)cn3)n(C3CCC3)c2n1 | > 10000 | –
28 | 2 | 44 | 503 | 5.83 | C[C@H](NS(=O)(=O)c1ccc(-c2c(C#N)c3cc(C(F)(F)F)cnc3n2C2CCC2)nc1)C(F)(F)F | > 10000 | Ratio [4]: 125; AUC(0-t) at 24 h [5]: 8.16 µM·h; AUC(0-t) at 24 h [12]: 5.44 µM·h; Ratio [13]: 105
29 | 7600 | – | – | – | CC(C)Oc1cnc2c(c1)c(C#N)c(-c1ccc(S(=O)(=O)N[C@@H](C)C(F)(F)F)cn1)n2C1CCC1 | > 10000 | –
